# Compounds with a hit are over-represented: about 2.3% of the library has one in this group of screens.
# DDE Tn7 FP inh: inhibitors of Tn7 peptide binding to fibrin DD(E), primary screen, biochemical, fluorescence polarization, human fibrin, Tn7 probe; Fibrinogen beta chain (Homo sapiens), P02675; FP displacement of FITC-Tn7 peptide from fibrin DD(E); 0% = median of compound wells per plate; AID 720508, 2013; inhibition, % at 8.3 µM; hit rate 0.13% among 370,000;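 active = inhibition above the mean of compounds falling within the control limits plus 3 SD of them, cut at about 14% in these data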
#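 Assay system: human fibrin DD(E) protein / Input: 2 µM fibrin DD(E) / Benchmarks: high control of 10 µM Aha-Tn7 peptide / Measured by: fluorescence polarization of the labelled Tn7 tracer / Medium: Tris buffer with calcium and detergent, pH 7.8 / Timing: 10 min compound pre-incubation, 3 h probe incubation at room temperature / Repeats: one replicate per compound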
# PLCg1 inh: PLC-gamma1 enzyme inhibitors, primary screen, biochemical, fluorescence, purified enzyme; 1-phosphatidylinositol 4,5-bisphosphate phosphodiesterase gamma-1 (Homo sapiens), P19174; fluorogenic substrate; inhibition, % at 12.2 µM; hit rate 0.84% among 370,000; in the data active = inhibition above about 9.5%
# DDE Tn6 FP inh: inhibitors of Tn6 peptide binding to fibrin DD(E), primary screen, biochemical, fluorescence polarization, human fibrin, Tn6 probe. Fibrin DD(E) TRITC-Tn6 fluorescence polarization displacement. inhibition, % at 8.3 µM. hit rate 0.21% among 370,000. AID 720509, 2013;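 active = inhibition above a per-campaign cutoff: mean of compounds within control limits plus 3 SD, cut at about 15% in these data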
# PLC-beta3 inh: human PLC-beta3 inhibitors, primary screen, biochemical, fluorescence; 1-phosphatidylinositol 4,5-bisphosphate phosphodiesterase beta-3 (Homo sapiens), Q01970; Purified PLC-beta3, fluorogenic substrate; inhibition, % at 12.2 µM; hit rate 0.18% among 370,000; AID 720704, 2013; in the data active = inhibition above about 11%
# Target sequence (Q01970 whole entry, looked up): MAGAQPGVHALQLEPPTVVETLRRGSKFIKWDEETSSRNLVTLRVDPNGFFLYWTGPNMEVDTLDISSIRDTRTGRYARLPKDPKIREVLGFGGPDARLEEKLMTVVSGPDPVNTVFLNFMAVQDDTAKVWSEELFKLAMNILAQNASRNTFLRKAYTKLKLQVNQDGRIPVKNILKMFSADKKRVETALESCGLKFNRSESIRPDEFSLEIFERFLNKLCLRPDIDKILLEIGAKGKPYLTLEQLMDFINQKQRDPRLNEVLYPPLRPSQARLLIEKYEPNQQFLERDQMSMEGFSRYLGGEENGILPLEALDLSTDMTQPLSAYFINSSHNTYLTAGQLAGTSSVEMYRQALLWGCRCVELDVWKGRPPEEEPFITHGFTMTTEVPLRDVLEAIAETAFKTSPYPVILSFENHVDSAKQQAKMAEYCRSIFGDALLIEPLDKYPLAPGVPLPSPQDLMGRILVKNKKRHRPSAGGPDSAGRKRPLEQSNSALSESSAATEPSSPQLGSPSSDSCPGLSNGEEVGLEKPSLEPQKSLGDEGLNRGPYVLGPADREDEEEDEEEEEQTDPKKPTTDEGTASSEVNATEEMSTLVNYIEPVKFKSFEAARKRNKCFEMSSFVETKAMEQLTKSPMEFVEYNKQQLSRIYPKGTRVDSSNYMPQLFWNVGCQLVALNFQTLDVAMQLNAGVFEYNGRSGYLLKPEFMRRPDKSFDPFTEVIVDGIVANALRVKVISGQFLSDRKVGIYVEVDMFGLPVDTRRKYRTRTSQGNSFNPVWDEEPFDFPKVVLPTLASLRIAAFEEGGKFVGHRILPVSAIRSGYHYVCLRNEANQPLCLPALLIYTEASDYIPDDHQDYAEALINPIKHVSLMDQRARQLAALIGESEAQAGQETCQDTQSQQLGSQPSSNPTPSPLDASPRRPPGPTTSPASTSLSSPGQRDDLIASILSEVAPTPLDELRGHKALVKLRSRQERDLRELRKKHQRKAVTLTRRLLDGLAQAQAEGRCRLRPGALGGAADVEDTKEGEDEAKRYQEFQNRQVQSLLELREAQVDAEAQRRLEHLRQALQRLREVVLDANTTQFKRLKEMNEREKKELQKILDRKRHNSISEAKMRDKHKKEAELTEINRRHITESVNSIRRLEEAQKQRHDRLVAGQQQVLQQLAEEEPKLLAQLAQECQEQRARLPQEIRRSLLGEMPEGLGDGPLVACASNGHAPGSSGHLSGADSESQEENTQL
# ADAM17 inh: ADAM17 inhibitors, primary screen, biochemical, QFRET; Disintegrin and metalloproteinase domain-containing protein 17 (Homo sapiens), P78536; recombinant ADAM17, EDANS/DABCYL FRET peptide cleavage; inhibition, % at 6.95 µM; hit rate 0.83% among 370,000; AID 720648, 2013;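 active = inhibition above the mean of compounds lying between control limits plus 3 SD, set per campaign, cut at about 8.5% in these data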
# ADAM10 inh: human ADAM10 inhibitors, primary screen, biochemical, QFRET, HTS | Disintegrin and metalloproteinase domain-containing protein 10 (Homo sapiens), O14672 | recombinant ADAM10, EDANS/DABCYL FRET peptide cleavage, 3 h | inhibition, % at 7 µM | hit rate 0.62% among 370,000;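 active = inhibition above a per-campaign cutoff equal to the mean of compounds falling between control-based bounds plus 3 SD, cut at about 20% in these data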
# ADAM10 confirm: human ADAM10 inhibitors, confirmation, biochemical, QFRET, triplicate; shares compounds with ADAM10 inh; ADAM10 QFRET peptide cleavage, EDANS fluorescence; inhibition, % at 6.95 µM; hit rate 1% among 2,100; AID 743208, 2013;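 active = inhibition above about 20% chosen separately for each screening run, limit read from the data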
# ADAM17 ctr: ADAM17 inhibitors, counter-screen for ADAM10 exosite inhibitor project, biochemical, QFRET, high throughput. inhibition, % at 6.95 µM. AID 743214, 2013. ADAM17 QFRET peptide cleavage, EDANS fluorescence. shares compounds with ADAM10 inh. hit rate 0.5% among 2,100;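 active = mean triplicate inhibition above the solvent-only control wells' mean plus 3 SD, cut at about 12% in these data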
# ADAM10 ctr: ADAM10 inhibitors, counter-screen for ADAM17 exosite inhibitor project, biochemical, FRET, human ADAM10. shares compounds with ADAM17 inh. recombinant ADAM10, EDANS/DABCYL FRET peptide cleavage, 3 h. inhibition, % at 6.95 µM. hit rate 47% among 2,900. AID 743256, 2014;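 active = mean inhibition over the triplicate runs exceeds the activity threshold set in the earlier primary screen, cut at about 20% in these data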
# ADAM17 confirm: ADAM17 inhibitors, hit retest, confirmation, biochemical, QFRET peptide cleavage | shares compounds with ADAM17 inh | recombinant ADAM17, EDANS/DABCYL QFRET peptide cleavage | inhibition, % at 6.95 µM | hit rate 65% among 2,900 | AID 743257, 2014;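 active = mean inhibition across replicates above the hit cutoff set in the primary screen, cut at about 8.5% in these data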
# Numbers stand for hits; n = inactive; x = no result shown; ! = not active in a repeat.
SMILES,DDE Tn7 FP inh,PLCg1 inh,DDE Tn6 FP inh,PLC-beta3 inh,ADAM17 inh,ADAM10 inh,ADAM10 confirm,ADAM17 ctr,ADAM10 ctr,ADAM17 confirm
O=C(COc1ccc(Cl)cc1)Nc1nc(-c2cccs2)cs1,n,n,n,n,9.7,22.9,n,n,n,n
CCN1C(=O)CSC1=NC12CC3CC(CC(C3)C1)C2,n,n,n,n,n,n,x,x,x,x
CCCCNC(=O)C[C@H]1C[C@@]2(C(=O)OC)C(=C[C@H](COCc3ccccc3)O[C@@H]2C)N(CCc2ccc(OC)c(OC)c2)C1=O,n,n,n,n,n,n,x,x,x,x
Cc1ccccc1NC(=O)c1cc(S(=O)(=O)c2ccccc2)ccc1Cl,n,n,n,n,n,n,x,x,x,x
COc1ccc(CN([C@H](CO)CC(C)C)S(=O)(=O)N(Cc2ccccc2)[C@H](CO)CC(C)C)cc1,n,n,n,n,23.2,43.2,n,n,62.6,35.1
O=C(COc1ccc(Cl)cc1Cl)N1CCCN(C(=O)COc2ccc(Cl)cc2Cl)CC1,n,n,n,n,9.8,25.4,n,n,n,9.2
CCc1nc2ccc(C(=O)NCc3ccc4c(c3)OCO4)cn2c1N(C)Cc1ccc(OC)cc1,n,n,n,n,18.7,29.7,n,n,23.9,14.8
CC(C)(C)OC(=O)NCCCC[C@H](NC(=O)c1[nH]cnc1C(=O)Nc1ccccc1)C(=O)OC(C)(C)C,n,n,n,n,10.6,36.0,n,n,44.3,21.7
CCCCC(=O)NC(c1ccc([N+](=O)[O-])cc1)c1c(O)ccc2ccccc12 (centres undefined),n,n,n,n,10.6,27.5,n,n,36.2,18.9
CCOc1cc(N2CCCC2)ccc1[N+](=O)[O-],n,n,n,n,9.3,20,n,n,n,n
COC(=O)C[C@@H]1CC[C@H]2[C@@H](COc3ccc(NC(=O)NC(C)C)cc3C(=O)N2C)O1,n,n,n,n,n,n,x,x,x,x
COc1ccc(NC(=O)COC(=O)CCCOc2ccc(Cl)cc2Cl)cc1,n,n,n,n,10.0,23.8,n,n,n,n
COc1cccc(NC(=O)C(C)N2C(=O)c3ccccc3C2=O)c1 (centres undefined),n,n,n,n,n,n,x,x,x,x
O=C(NC(c1ccccc1)c1c(O)ccc2ccccc12)c1ccccc1Cl (centres undefined),n,n,n,n,10.5,21.4,n,n,n,8.7
O=C(COCc1ccccc1)N1CC[C@H]2[C@H](CCCN2Cc2ccccc2)C1,n,n,n,n,n,n,x,x,x,x
C[C@@H](NC(=O)c1nc[nH]c1C(=O)N[C@@H](CCCCNC(=O)OC(C)(C)C)C(=O)OC(C)(C)C)c1ccccc1,n,n,n,n,22.1,42.8,n,n,37.3,16.4
COc1ccc(C2CC(O)(c3ccccc3)Oc3c(C)ccc(C)c32)cc1 (centres undefined),n,n,n,n,19,36,n,n,n,13
COC(=O)c1c(NC(NC(=O)C(C)C)C(Cl)(Cl)Cl)sc2c1CCCC2 (centres undefined),n,n,n,n,10,22,n,n,26,16
COc1ccc(C(=O)Nc2nc(-c3cccs3)cs2)cc1,n,n,n,n,10.2,20.7,n,n,n,n
O=C(Nc1ccccc1)c1cc(C2CCCCN2S(=O)(=O)Cc2cccc(C(F)(F)F)c2)on1 (centres undefined),n,n,n,n,17.3,29.5,n,n,25.7,11.5
CCc1nc2ccc(C(=O)Nc3ccc(OC)c(OC)c3)cn2c1N(CC)Cc1cccc(Br)c1,n,n,n,n,12.1,25.8,n,n,n,9.8
CC(C)(C)OC(=O)n1cc(-c2ccccc2)c2c(-c3ccccc3)c(O)ccc21,n,n,n,n,n,n,x,x,x,x
COc1cc(/C=C2\SC(=S)N(Nc3ncc(C(F)(F)F)cc3Cl)C2=O)ccc1O,n,n,n,n,12.1,34.4,n,n,34.6,18.7
CC(COc1cccc(C(F)(F)F)c1)CN1CCC(C(O)(c2ccccc2)c2ccccc2)CC1 (centres undefined),n,n,n,n,n,n,x,x,x,x
COc1ccc(Cn2c(NC(=O)c3ccccc3)nc(Cc3ccccc3)c2-c2ccccc2)cc1,n,n,n,n,n,n,x,x,x,x
SMILES,DDE Tn7 FP inh,PLCg1 inh,DDE Tn6 FP inh,PLC-beta3 inh,ADAM17 inh,ADAM10 inh,ADAM10 confirm,ADAM17 ctr,ADAM10 ctr,ADAM17 confirm
Cc1cn(CCC(=O)Nc2ccc(N3CCOCC3)cc2)c2ccccc12,n,n,n,n,n,n,x,x,x,x
C[C@@H]1/C=C/CC(=O)N[C@H](c2cccc(Br)c2)[C@H](C)/C=C/CC(=O)N[C@@H]1c1cccc(Br)c1,n,n,n,n,n,n,x,x,x,x
CC(=O)c1cc(-c2cnn(Cc3ccccc3)c2)c(=O)n2c1CCC2,n,n,n,n,n,n,x,x,x,x
COc1ccc(NC(=O)C(=O)NCCC2CCCCN2S(=O)(=O)c2ccc(F)cc2)cc1 (centres undefined),n,n,n,n,n,n,x,x,x,x
CCOC(=O)C1CCCCN1C(=O)[C@@H]1CC=C[C@@H]2CCN(c3ccccc3)C(=O)[C@@H]21 (some centres undefined),n,n,n,n,n,n,x,x,x,x
CCOc1cccc(CNn2cnnc2)c1OCc1ccccc1Cl,n,n,n,n,n,n,x,x,x,x
CCOC(=O)c1c(C)[nH]c(C)c1C(=O)COC(=O)c1cccc(C)c1O,n,n,n,n,9.3,20.0,n,n,n,n
COc1cccc(OC(=O)c2ccccc2)c1OC(=O)c1ccccc1,n,n,n,n,15,27,n,n,n,n
